# Published values pooled from the literature.
# Lines come from different studies, so protocols differ.
# Target: Phosphorylase b kinase gamma catalytic chain, liver/testis isoform (PHKG2, Homo sapiens, UniProt P15735)
# Sequence (P15735 1-406, as in one of the studies): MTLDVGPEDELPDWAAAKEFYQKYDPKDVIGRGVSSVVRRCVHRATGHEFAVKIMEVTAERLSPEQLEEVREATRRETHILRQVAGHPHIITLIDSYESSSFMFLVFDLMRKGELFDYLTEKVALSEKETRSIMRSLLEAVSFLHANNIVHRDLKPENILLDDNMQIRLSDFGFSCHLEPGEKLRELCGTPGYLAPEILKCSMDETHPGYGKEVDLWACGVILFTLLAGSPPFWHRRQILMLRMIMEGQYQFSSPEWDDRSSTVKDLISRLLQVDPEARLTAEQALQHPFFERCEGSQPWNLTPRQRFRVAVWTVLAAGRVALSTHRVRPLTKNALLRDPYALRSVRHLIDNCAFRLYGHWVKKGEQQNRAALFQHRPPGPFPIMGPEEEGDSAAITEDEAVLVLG
Structure (SMILES),observed,action,technique,cells,tested at,measurement,result
O=C(Nc1cnn(-c2csc(C(=O)NC3COC3)c2)c1)Nc1ccccc1Cl,enzyme activity,inhibitor,,,5 µM,remaining activity,101%
O=C1NC(=O)c2cc(Nc3ccc(F)cc3)c(Nc3ccc(F)cc3)cc21,cell-free assay,,,,0.5 µM,remaining signal,97.1%
CC/C(=N\NC(=O)NCc1cccc(O)c1)c1ccc(O)c(C)c1O,enzyme activity,inhibitor,,,0.1 µM,inhibition,-2.9%
CCN(CC)CCNC(=O)c1c(C)[nH]c(/C=C2\C(=O)Nc3ccc(F)cc32)c1C,enzyme activity,inhibitor,,,10 µM,inhibition,101%
CNCc1ccccc1-c1csc([C@H](C)Nc2nc(C)nc3cc(OC)c(OC)cc23)c1,cell-free assay,,competition with immobilised ligand,,1 µM,remaining binding,100%
Cc1ccc(Nc2nccc(N(C)c3ccc4c(C)n(C)nc4c3)n2)cc1S(N)(=O)=O,enzyme activity,inhibitor,,,0.3 µM,inhibition,-4%
CCC(=O)N[C@@H]1CC[C@H](C(=O)N(C)c2ccc(-c3nc4ccccc4o3)cc2)C1,cell-free assay,,competition with immobilised ligand,,1 µM,remaining binding,100%
O=C1Nc2ccc(Cl)cc2C1=Cc1cc(Cl)c(O)c(Cl)c1,cell-free assay,,,,0.5 µM,remaining signal,98.4%
COc1cc(Cl)c(C(=O)N[C@@H](CN[C@H]2CC[C@@H](N)CC2)Cc2ccc(C#N)cc2)cc1-c1ccc(CN[C@H](C)c2ccc(C)cc2)o1,enzyme activity,inhibitor,,,1 µM,remaining activity,103%
Clc1ccc(Nc2nnc(Cc3ccncc3)c3ccccc23)cc1,cell-free assay,,,,0.5 µM,remaining signal,91.8%
COc1cccc2c(NCc3ccccc3)nc(-n3c(N)nc4ccccc43)nc12,target engagement in cells,inhibitor,chemoproteomics,,20 mM,inhibition,4.6%
CCCS(=O)(=O)Nc1ccc(F)c(C(=O)c2c[nH]c3ncc(-c4ccc(Cl)cc4)cc23)c1F,enzyme activity,inhibitor,,,1 µM,inhibition,< 10%
O=C(Nc1cccnn1)N1CC(C/C=C/c2cncc(Oc3ccc(C(F)(F)F)cn3)n2)C1,cell-free assay,,competition with immobilised ligand,,1 µM,remaining binding,100%
CCN(CC)c1ccc(C2=NNC(=O)CC2C)cc1[N+](=O)[O-] (stereo not drawn),enzyme activity,inhibitor,,,10 µM,remaining activity,107%
COc1cc2ncnc(Nc3ccc(Oc4ccccc4)c(C)c3C)c2cc1OC,enzyme activity,inhibitor,,,1 µM,inhibition,2%
CC(C)CC(=O)N1CCc2nc(-c3ccc(Br)cc3)nc(N(C)Cc3ccccc3)c2C1,cell-free assay,,competition with immobilised ligand,,0.1 µM,remaining binding,100%
CNC(=O)c1cc(Oc2ccc(NC(=O)Nc3ccc(Cl)c(C(F)(F)F)c3)cc2)ccn1,cell-free assay,,,,0.5 µM,remaining signal,91.3%
Cc1sc(C(=O)NC2COC2)cc1-n1cc(NC(=O)Nc2c(F)cccc2Cl)cn1,enzyme activity,inhibitor,,,10 µM,remaining activity,88.5%
CC(C)(C)c1nc(-c2cccc(NS(=O)(=O)c3c(F)cccc3F)c2F)c(-c2ccnc(N)n2)s1,enzyme activity,inhibitor,radiometric,,1 µM,remaining activity,88%
CCCCN(CCCC)C(=O)CN1C[C@@H](c2cc(OC)c3c(c2)OCO3)[C@H](C(=O)O)[C@H]1CC(C)(C)CCC,cell-free assay,,competition with immobilised ligand,,1 µM,remaining binding,100%
CCN1CCN(Cc2ccc(NC(=O)c3ccc(C)c(Oc4ccnc5[nH]ccc45)c3)cc2C(F)(F)F)CC1,target engagement in cells,inhibitor,chemoproteomics,Huh-7,10 µM,inhibition,-12.3%
CC(=O)N1CCC(c2ccc(C(=O)NC(=N)N)cc2C(F)(F)F)CC1,cell-free assay,,competition with immobilised ligand,,1 µM,remaining binding,100%
COc1cc2c(Nc3ccc(Br)cc3F)ncnc2cc1OCC1CCN(C)CC1,cell-free assay,,,,0.5 µM,remaining signal,99.1%
Cn1nc(C(F)(F)F)cc1-c1cnc(N2CCc3cc(S(=O)(=O)Nc4c(F)cc(Cl)cc4F)cc(N4CCCC4=O)c32)nc1,cell-free assay,,competition with immobilised ligand,,1 µM,remaining binding,96%
Cc1cc(NC(=O)c2cccc3cc(-c4cccc5[nH]nc(N)c45)ccc23)ccc1F,enzyme activity,inhibitor,,,0.1 µM,activity vs control,87%
CO[C@@H](C)c1c(Nc2ccc([C@H](N(C)C(=O)C3CCS(=O)(=O)CC3)C(F)(F)F)cc2)cnc2cc(Cl)nn12,cell-free assay,,competition with immobilised ligand,,1 µM,remaining binding,96%
Cc1ccc(NC(=O)c2ccc(C)c(C(F)(F)F)c2)cc1C#Cc1nn(C2CCC(O)CC2)c2ncnc(N)c12 (stereo not drawn),cell-free assay,,,,10 µM,remaining signal,113%
